Screens: PubChem BioAssay, several laboratories
HMGR II inh: inhibitors of E. faecalis class II HMGR, primary screen, biochemical, Enterococcus faecalis. actives 0.41% (n = 190,000). purified E. faecalis HMGR, NADPH absorbance 340 nm kinetic. inhibition, % at 10 µM. HMG-CoA reductase (Enterococcus faecalis, mvaE);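 active = inhibition above a set limit, the median over all tested compounds plus 3 SD, cut at about 9.5% in these data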;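 also: enzyme runs in reverse so mevalonate oxidation gives rising NADPH absorbance; 0% = complete reaction with DMSO and 100% = background rate lacking mevalonate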
PMI activator: activators of human PMI, primary screen, biochemical, fluorescence intensity, near-Km mannose 6-phosphate; purified human PMI, coupled resazurin fluorescence, 20 min; stronger effect = higher value; 1 = vehicle control, 0 substrate-free wells; AID 1214, 2008; Mannose-6-phosphate isomerase (Homo sapiens), P34949; actives 0.005% (n = 190,000); activation factor at 20 µM;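 active = activation factor of 2 or more at 20 µM, relative to plate controls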
PMI act hi M6P: human PMI activators, high substrate, primary screen, biochemical, fluorescence intensity, near-saturating mannose 6-phosphate; coupled PMI enzyme assay, resazurin fluorescence, 20 min; stronger effect = higher value; 1 = untreated enzyme, 0 = substrate-free blank; actives 0.34% (n = 190,000); activation factor at 20 µM;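 active = activation factor of 2 or more at 20 µM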
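Material: human phosphomannose isomerase with PGI, G6PDH, diaphorase coupling enzymes / Reagent: Man-6-P substrate 1.0 mM / Dosing: single compound dose of 20 µM, 1% DMSO final / Incubation: enzyme reaction with compound 20 min at room temperature / Signal: resorufin fluorescence (Ex 544/Em 590 nm) from resazurin via diaphorase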
p47phox inh: p47phox/p22phox peptide binding inhibitors, primary screen, biochemical, uHTS, NADPH oxidase regulatory subunit | Neutrophil cytosol factor 1 (Homo sapiens), P14598 | fluorescence polarization, 2 h | inhibition, % at 24.7 µM | actives 0.53% (n = 220,000) | AID 1274, 2008;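 active = inhibition above about 30%, limit read from the data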;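 also: 0% = p47phox with labelled peptide and 100% = labelled peptide alone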
Target sequence (P14598 whole entry, looked up): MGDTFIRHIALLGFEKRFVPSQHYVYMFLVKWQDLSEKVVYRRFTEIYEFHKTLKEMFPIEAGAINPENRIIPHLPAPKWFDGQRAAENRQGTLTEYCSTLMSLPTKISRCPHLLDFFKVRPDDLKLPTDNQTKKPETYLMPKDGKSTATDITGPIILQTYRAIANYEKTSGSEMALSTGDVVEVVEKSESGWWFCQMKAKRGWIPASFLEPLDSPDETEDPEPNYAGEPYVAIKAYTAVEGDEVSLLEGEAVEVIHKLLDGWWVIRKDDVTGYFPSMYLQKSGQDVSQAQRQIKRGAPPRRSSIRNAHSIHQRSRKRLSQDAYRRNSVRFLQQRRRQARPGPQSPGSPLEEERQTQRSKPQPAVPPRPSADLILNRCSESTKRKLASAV
Redox H2O2 prof: compounds producing H2O2 with reducing agent – biochemical, NIH compound library profiling, artefact control for MLSCN library redox annotation, primary screen; DTT-dependent redox cycling H2O2, phenol red/HRP absorbance; 100% = 100 µM peroxide control, 0% = buffer; activation, % at 10 µM; actives 0.03% (n = 200,000); AID 878, 2007;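 active = activation of at least 50% relative to the plate's high and low controls in the primary single-dose screen; inactive = activation below 50%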;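 also: compound incubated with DTT at 0.8 mM final as the reducing agent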
Diaph act CS: compounds boosting diaphorase resazurin reduction – biochemical, uHTS, resorufin fluorescence, counter-screen for diaphorase-coupled primary assays, primary screen. Diaphorase/resazurin coupled assay, 16 min; stronger effect = higher value; 1 = vehicle wells, 0 = NADH-free wells. activation factor at 20 µM. actives 0.005% (n = 190,000). AID 1229, 2008;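 active = diaphorase activity raised at least twofold by the compound at 20 µM; inactive = activation factor below 2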
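Assay system: Purified diaphorase enzyme from Clostridium kluyveri | Amount: Enzyme 0.07 U/mL final | Dosing: Compound 20 µM once, DMSO 1% | Timing: 16 min reaction at room temperature | Detection: Fluorescence, excitation 544 nm and emission 590 nm | Evaluation: Higher resorufin formation from activation or reduction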
Numbers without * were called inactive; · = no result given; ! = not active in a repeat. Most compounds without a hit are left out; they make up all but 1.2% or so of the library.

SMILES | HMGR II inh | PMI activator | PMI act hi M6P | p47phox inh | Redox H2O2 prof | Diaph act CS
CC1(CCc2ccccc2)NC(=S)N(c2ccc(Cl)cc2)N1 (stereo not given) | -1 | 1.7 | 2.7* | -8 | 0 | 0.9
CCN(Cc1ccccc1)c1ccc(/C=N/NS(=O)(=O)c2cccc([N+](=O)[O-])c2)cc1 | -2 | 1.5 | 2* | -7 | 0 | 0.8
CC(OC(=O)C1=Cc2ccccc2OC1)C(=O)NCc1ccco1 (stereo not given) | -7 | 1 | 0.9 | 3 | 0 | 0.9
CCOC(=O)C1=C(Cc2ccc(OC)cc2)C(=O)c2ccccc2C1=O | 1 | 0.8 | 1 | 93* | -3 | 0.7
O=C(NN1S(=O)(=O)c2ccccc2S1(=O)=O)c1ccc(Br)cc1 | 16* | 1.8 | 1.8 | 6 | 0 | 1.1
COc1ccccc1-n1cnnc1SCC(=O)N1CC(=O)Nc2ccccc21 | 9.6* | 0.9 | 1 | 0 | 1 | 1
CCOC(=O)C1(CCOc2ccccc2)CCN(Cc2ccc(-n3cccn3)cc2)CC1 | 2 | 0.8 | 0.8 | -10 | 0 | 0.8
Cn1ncc(N=Cc2c(O)ccc3ccccc23)c1C(=O)Nc1cccc(Cl)c1 | -4 | 0.7 | 0.4 | -16 | -2 | 0.8
CCCCOC(=O)c1ccc(NC(=O)c2c(OC)cccc2OC)cc1 | 1 | 0.9 | 0.8 | 37* | -1 | 0.8
COc1ccc(C2(CNS(=O)(=O)c3ccc(C)cc3)CCOCC2)cc1 | · | · | · | -8 | · | ·
Cc1ccc(Nc2nc(-c3ccccc3)c(CC(=O)O)s2)cc1 | 1 | 1 | 1 | -40 | 0 | 0.8
N#Cc1ccc(S(=O)(=O)N2CCc3[nH]c4ccc(F)cc4c3C2)cc1 | · | · | · | -13 | · | ·
OC(CNCc1ccco1)Cn1c2ccc(Br)cc2c2cc(Br)ccc21 (stereo not given) | -2 | 0.8 | 0.9 | -4 | 1 | 1.2
CCOc1ccc(C2NC(=O)c3sc(=S)n(-c4ccccc4)c3N2)cc1 (stereo not given) | -6 | 1.7 | 2.3* | -8 | 0 | 1.1
COC(=O)c1nnn(-c2nonc2N)c1COc1ccc(C=O)cc1OC | -6 | 1 | 1 | -1 | -1 | 0.8
Oc1ccc(/C(Cc2ccc3ccccc3n2)=N\Nc2ccccc2)c(O)c1 | -3 | 1.7 | 2.3* | · | 1 | 0.8
CCCSc1nc2sc3c(c2c(=O)[nH]1)CCN(Cc1ccccc1)C3 | -4 | 1.3 | 1.7 | -79 | 4 | 0.5
CCOc1ccc(/C=N/n2cc(-c3ccccc3)[nH]c2=S)cc1 | 11* | 1 | 1 | 2 | 0 | 0.6
Cc1ccc(-c2nc(CN(C)Cc3cccc4cnccc34)c(C)o2)s1 | -3 | 0.8 | 0.8 | -9 | -2 | 0.8
Cc1c(C=O)c(C=O)c(C)n1Cc1ccccc1 | -3 | 1 | 1 | -5 | 0 | 0.9
COc1ccc(/C=N\NC(=S)SCN2C(=O)C3CCC(C)(C2=O)C3(C)C)cc1 (stereo not given) | 1 | · | · | -3 | 3 | ·
O=C(NCC1CCCO1)C(=O)c1c[nH]c2ccccc12 (stereo not given) | -2 | 1 | 0.9 | -9 | -2 | 0.9
CCN(Cc1nc2ccccc2c(=O)[nH]1)Cc1nc2cc(OC)c(OC)cc2c(=O)[nH]1 | -7 | 1.1 | 1.1 | -9 | 3 | 0.8
CSc1ccc(/C=C/C(=O)NC(=O)c2ccccc2O)cc1 | -2 | 0.9 | 0.9 | 4 | 1 | 0.8
Cc1ccc(N2C(=O)[C@@H]3[C@H](C2=O)[C@H]2C=C(C(=O)c4ccccc4)C=CN2[C@@H]3C(=O)c2ccc(Cl)cc2)cc1 | -4 | 1.6 | 2.1* | -44 | 0 | 0.8
OCC1(CO)COC2(CCCC2)N1 | -3 | 1 | 1 | 62*! | -9 | 1
Cc1cc(=O)n2[nH]cnc2n1 | -12 | 1 | 1 | -8 | 0 | 0.9
